Test results: ChEMBL document CHEMBL1129476, “In vivo activity and hydrophobicity of cytostatic aziridinyl quinones” (J Med Chem, 1996)

Experiments:
[1] = Observed rate of hydrolysis (logKobs) (pH=4.0); assay type: ADME
Method in brief: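 Hydrolysis followed by cyclic voltammetry at 20 °C in deaerated 0.1 M acetate buffers (pH 5.0–3.5) or 0.02 M NaH2PO4 (pH 3.5, 3.0), ionic strength 0.1 M (NaNO3). Decrease of the parent cathodic peak tracked over time. Pseudo-first-order kobs from linear regression of log concentration versus time.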

B16 = assay: log 1/D125 or the dose (mmol/kg) to give 125%T/C ratio (B16) in vivo; assay type: functional, Mus musculus
[2] = log 1/anion production.; assay type: functional
[3] = log 1/LD50 for LD50 (mmol/kg); assay type: ADME
[4] = Electrochemically observed pKa (pKred) of aziridines; assay type: physicochemical; settings: read-out: pKred
[5] = log KGSH for the rate k of glutathione (GSH) consumption in 1/s; assay type: functional
L1210 [6] = assay: log 1/ID75 for the in vitro clonogenic L1210 assay with ID75 in umol/L; assay type: functional, Mus musculus
Nucleic Acid = assay: (§1) DNA cross link ratio at pH=5.0 and 50 umol/L compound; assay type: functional
[7] = E1/2 for the half-wave potential at pH=7.0 in V57; assay type: ADME
L1210 [8] = assay: log 1/D125 for the dose (mmol/kg) to give 125%T/C ratio (L1210) in vivo; assay type: functional, Mus musculus
[9] = (§2) log 1/MIC for fungi in mmol/L; assay type: functional
[10] = HPLC capacity factor (logK); assay type: ADME
Fungi = assay: as §2; assay type: functional
[11] = Partition coefficient (logP); assay type: physicochemical; settings: octanol/water
Method in brief: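 Micro shake-flask: buffered aqueous compound solution (pH 6.50) shaken with an equal volume of water-saturated 1-octanol at room temperature, 3 × 120 s. Centrifuged 14000g, 15 min. Aqueous phase analysed by RP-HPLC against the unshaken solution (methanol 30, 50 or 70 wt%, 1.0 mL/min, UV 254 nm). Run in duplicate, or quadruplicate if needed.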

[12] = as §1; assay type: functional

SMILES	Log Kobs [1]	Log 1/D125 (mM kg-1) (B16)	Log 1/conc (mM min-1 L-1) [2]	Log 1/LD50 (mM kg-1) [3]	pKa [4]	Log k GSH (s-1) [5]	Log 1/ID75 (uM L-1) (L1210 [6])	DNA cross-link ratio (Nucleic Acid)	E 1/2 [7]	Log 1/D125 (L1210) (mM kg-1) (L1210 [8])	Log 1/MIC (mM L-1) [9]	Log K [10]	Log 1/MIC (mM L-1) (Fungi)	logP [11]	lnK [12]
CC1=C(N2CC2)C(=O)C(CCOC(N)=O)=C(N2CC2)C1=O	-4.05	3.49	1.02	1.99	8.9	-4.92	1.82	0.27	-0.213	2.86	–	–	–	–	–
O=C1C(Br)=C(N2CC2)C(=O)C(Br)=C1N1CC1	-4.7	–	2.87	–	–	–	0.35	–	–	–	1.54	0.474	–	–	–
CCC1=C(N2CC2)C(=O)C(Br)=C(N2CC2)C1=O	-4.3	2.6	2.42	1.39	8.8	-3	2.82	0.15	-0.21	1.41	–	–	1.57	–	–
CCOC(=O)NC1=C(N2CC2)C(=O)C(NC(=O)OCC)=C(N2CC2)C1=O [DIAZIQUONE]	-4.25	2.32	1.56	1.54	8.3	-4.64	-0.57	0.14	-0.149	2.26	–	-0.48	-0.29	0.04	–
CC1=C(N2CC2C)C(=O)C(Br)=C(N2CC2C)C1=O (centres undefined)	-3.85	1.71	2.5	1.59	9.2	–	2.66	–	-0.194	1.79	–	–	1.01	–	0.03
COC(COC(N)=O)C1=C(N2CC2)C(=O)C(C)=C(N2CC2)C1=O (centres undefined) [CARBOQUONE]	-3.65	3.32	0.57	1.73	8.6	-5.15	1.05	0.26	-0.182	3.21	–	-0.438	-1.19	-0.15	–
O=C1C=C(N2CC2)C(=O)C=C1N1CC1	-2.57	3.16	2.09	1.8	7.5	-3.24	1.68	0.29	-0.105	2.77	–	–	2.58	0.18	–
